From ChEMBL document CHEMBL5661979, “Pharmacological inhibition of BMK1 suppresses tumor growth through promyelocytic leukemia protein” (Cancer Cell, 2010)

How the values were obtained:
[1] = Inhibition of MSK1/2 domain 1 in human HeLa cells lysate at 10 uM pre incubated for 15 mins followed by ATP acyl phosphate probe addition and measured after 10 mins by LC-MS/MS analysis relative to control; conditions: 25 min, condition cancer
[2] = biological target: Tyrosine-protein kinase JAK1 (Homo sapiens, UniProt P23458); assay: Inhibition of JAK1 domain 2 in human HeLa cells lysate pre incubated for 15 mins followed by ADP acyl phosphate probe addition and measured after 10 mins by LC-MS/MS analysis; assay type: subcellular
Sequence of Tyrosine-protein kinase JAK1 (P23458 whole entry, the tested form may be a part): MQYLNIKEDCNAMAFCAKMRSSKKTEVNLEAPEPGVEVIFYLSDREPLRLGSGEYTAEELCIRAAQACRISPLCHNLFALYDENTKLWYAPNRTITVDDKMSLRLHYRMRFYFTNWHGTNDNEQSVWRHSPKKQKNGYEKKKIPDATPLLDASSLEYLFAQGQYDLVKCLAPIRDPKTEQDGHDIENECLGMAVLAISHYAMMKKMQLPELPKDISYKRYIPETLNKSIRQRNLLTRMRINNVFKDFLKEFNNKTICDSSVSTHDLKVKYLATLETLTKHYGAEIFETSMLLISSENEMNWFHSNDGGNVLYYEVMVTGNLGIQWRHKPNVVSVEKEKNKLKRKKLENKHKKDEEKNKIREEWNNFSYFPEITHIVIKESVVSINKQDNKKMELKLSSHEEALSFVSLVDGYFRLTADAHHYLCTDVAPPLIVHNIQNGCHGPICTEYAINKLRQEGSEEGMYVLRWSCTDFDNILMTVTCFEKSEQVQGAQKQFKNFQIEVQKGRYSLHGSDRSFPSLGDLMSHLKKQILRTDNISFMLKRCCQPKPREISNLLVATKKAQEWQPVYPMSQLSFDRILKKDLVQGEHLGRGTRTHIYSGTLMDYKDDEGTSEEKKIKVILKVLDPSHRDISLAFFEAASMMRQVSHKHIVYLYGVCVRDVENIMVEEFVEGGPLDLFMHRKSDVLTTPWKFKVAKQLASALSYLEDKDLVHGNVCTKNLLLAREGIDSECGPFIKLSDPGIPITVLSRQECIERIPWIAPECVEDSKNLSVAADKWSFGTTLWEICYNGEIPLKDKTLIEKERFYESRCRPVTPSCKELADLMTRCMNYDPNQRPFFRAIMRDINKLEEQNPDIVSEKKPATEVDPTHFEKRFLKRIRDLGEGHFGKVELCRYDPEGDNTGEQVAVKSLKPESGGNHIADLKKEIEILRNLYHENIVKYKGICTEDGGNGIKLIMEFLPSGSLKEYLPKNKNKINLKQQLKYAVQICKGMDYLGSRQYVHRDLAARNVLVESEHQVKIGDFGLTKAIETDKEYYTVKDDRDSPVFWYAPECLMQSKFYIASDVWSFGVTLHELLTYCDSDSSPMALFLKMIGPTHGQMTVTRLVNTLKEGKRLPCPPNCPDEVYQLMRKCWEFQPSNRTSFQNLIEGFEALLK

[3] = biological target: Serine/threonine-protein kinase DCLK2 (Homo sapiens, UniProt Q8N568); assay: Binding affinity to DCAMKL2 (unknown origin) assessed as dissociation constant by ATP-competition binding assay
Sequence of Serine/threonine-protein kinase DCLK2 (Q8N568 whole entry): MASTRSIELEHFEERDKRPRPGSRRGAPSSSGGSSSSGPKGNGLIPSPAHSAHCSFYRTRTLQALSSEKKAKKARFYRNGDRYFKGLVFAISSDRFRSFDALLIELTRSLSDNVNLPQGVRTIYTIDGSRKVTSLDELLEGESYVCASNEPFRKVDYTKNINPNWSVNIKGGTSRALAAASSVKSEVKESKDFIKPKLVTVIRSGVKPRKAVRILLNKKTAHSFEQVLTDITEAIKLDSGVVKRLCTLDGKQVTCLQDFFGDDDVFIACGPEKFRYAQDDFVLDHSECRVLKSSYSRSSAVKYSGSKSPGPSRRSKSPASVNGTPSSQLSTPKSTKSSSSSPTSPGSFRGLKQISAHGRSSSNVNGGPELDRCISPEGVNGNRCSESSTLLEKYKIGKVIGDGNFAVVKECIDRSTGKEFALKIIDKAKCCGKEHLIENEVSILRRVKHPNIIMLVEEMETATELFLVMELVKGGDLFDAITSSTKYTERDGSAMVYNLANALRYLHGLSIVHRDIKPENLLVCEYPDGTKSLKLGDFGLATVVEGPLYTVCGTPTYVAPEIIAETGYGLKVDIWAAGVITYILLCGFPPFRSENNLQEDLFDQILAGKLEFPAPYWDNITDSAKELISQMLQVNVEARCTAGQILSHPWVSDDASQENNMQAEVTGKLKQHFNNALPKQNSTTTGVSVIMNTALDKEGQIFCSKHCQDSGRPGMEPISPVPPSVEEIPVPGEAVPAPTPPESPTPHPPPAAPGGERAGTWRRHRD

[4] = biological target: T1, STE20-related kinase adapter protein beta (Homo sapiens) (UniProt Q9C0K7); assay: Inhibition of ALS2CR2 in human HeLa cells lysate at 10 uM pre incubated for 15 mins followed by ADP acyl phosphate probe addition and measured after 10 mins by LC-MS/MS analysis relative to control; assay type: subcellular; conditions: time 25.0 min
T1 sequence (whole entry): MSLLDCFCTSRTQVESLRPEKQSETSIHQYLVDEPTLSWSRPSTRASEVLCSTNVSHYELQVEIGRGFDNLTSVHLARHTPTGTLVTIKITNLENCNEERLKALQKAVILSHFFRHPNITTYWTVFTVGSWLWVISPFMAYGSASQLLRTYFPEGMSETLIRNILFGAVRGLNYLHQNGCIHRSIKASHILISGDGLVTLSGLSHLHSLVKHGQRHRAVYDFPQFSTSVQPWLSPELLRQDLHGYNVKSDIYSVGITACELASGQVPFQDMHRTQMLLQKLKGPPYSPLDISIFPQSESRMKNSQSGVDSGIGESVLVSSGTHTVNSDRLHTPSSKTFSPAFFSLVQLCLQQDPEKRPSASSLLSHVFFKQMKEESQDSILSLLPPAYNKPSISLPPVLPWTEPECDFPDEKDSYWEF
Method in brief: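 HeLa cell lysates (5 mg/mL total protein) were preincubated with inhibitor at 0, 0.8, 2, 10 or 50 μM for 15 min. ATP or ADP acylphosphate probe was then added (5 μM final) for 10 min, and reactions were stopped with urea. Up to four fragment ions per kinase probe-peptide were quantified by targeted MS. % inhibition was taken relative to untreated lysate. Run in duplicate.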

[5] = biological target: Cyclin-dependent kinase 9 (Homo sapiens, UniProt P50750); assay: Inhibition of CDK9 in human HeLa cells lysate at 10 uM pre incubated for 15 mins followed by ATP acyl phosphate probe addition and measured after 10 mins by LC-MS/MS analysis relative to control; assay type: subcellular; conditions: time 25.0 min
Sequence of Cyclin-dependent kinase 9 (P50750 whole entry, the tested form may be a part): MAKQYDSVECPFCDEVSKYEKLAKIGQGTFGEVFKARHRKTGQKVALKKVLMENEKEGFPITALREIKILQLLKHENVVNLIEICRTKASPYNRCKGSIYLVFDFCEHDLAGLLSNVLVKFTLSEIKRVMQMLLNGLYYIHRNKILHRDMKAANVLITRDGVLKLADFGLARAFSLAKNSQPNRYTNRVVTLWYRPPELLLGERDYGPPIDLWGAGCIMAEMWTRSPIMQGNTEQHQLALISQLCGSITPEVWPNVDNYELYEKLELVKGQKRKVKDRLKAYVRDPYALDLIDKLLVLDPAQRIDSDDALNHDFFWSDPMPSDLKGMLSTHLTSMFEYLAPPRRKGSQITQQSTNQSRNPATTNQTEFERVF
Method in brief: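 KiNativ profiling in HeLa lysate (5 mg/mL total protein). Lysate incubated 15 min with inhibitor at 50, 10, 2, 0.8 or 0 μM. ATP or ADP acylphosphate probe then added (5 μM final) and reacted 10 min. Reaction stopped with urea and analysed by targeted MS, using up to four fragment ions per kinase peptide-probe conjugate. % inhibition taken against untreated lysate. Run in duplicate.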

[6] = biological target: Serine/threonine-protein kinase Sgk1 (Homo sapiens, UniProt O00141); assay: Inhibition of SGK1 in human HeLa cells lysate pre incubated for 15 mins followed by ADP acyl phosphate probe addition and measured after 10 mins by LC-MS/MS analysis; assay type: subcellular
Sequence of Serine/threonine-protein kinase Sgk1 (O00141 whole entry): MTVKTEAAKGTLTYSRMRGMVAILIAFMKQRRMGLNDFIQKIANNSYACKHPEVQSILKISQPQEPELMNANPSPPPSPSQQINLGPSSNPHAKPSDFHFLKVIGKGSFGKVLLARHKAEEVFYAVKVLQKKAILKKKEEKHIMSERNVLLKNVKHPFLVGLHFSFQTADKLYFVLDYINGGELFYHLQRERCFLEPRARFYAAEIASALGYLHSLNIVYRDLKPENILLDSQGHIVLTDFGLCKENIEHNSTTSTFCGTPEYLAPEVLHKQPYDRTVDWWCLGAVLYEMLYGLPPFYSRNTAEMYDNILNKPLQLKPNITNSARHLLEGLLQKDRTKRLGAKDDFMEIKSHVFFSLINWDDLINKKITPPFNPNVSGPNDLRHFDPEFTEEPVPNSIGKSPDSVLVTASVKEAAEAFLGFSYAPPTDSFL

[7] = biological target: T2, Phosphatidylinositol 5-phosphate 4-kinase type-2 alpha (Homo sapiens, UniProt P48426); assay: Inhibition of PIP5K2A in human HeLa cells lysate pre incubated for 15 mins followed by ATP acyl phosphate probe addition and measured after 10 mins by LC-MS/MS analysis; assay type: subcellular
T2 sequence (P48426 whole entry): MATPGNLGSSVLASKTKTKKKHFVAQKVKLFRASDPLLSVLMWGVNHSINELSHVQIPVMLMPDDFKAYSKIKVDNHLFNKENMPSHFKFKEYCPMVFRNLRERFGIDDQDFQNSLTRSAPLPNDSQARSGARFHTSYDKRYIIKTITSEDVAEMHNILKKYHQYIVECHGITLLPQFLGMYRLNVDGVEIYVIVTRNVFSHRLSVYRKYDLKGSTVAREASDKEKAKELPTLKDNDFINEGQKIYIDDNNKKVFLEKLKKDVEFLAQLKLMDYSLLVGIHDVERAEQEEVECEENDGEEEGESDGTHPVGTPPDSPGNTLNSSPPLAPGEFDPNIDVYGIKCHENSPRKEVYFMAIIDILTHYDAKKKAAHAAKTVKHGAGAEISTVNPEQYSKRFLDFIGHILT

[8] = biological target: Non-receptor tyrosine-protein kinase TNK1 (Homo sapiens, UniProt Q13470); assay: Binding affinity to TNK1 (unknown origin) assessed as dissociation constant by ATP-competition binding assay
Sequence of Non-receptor tyrosine-protein kinase TNK1 (Q13470 whole entry): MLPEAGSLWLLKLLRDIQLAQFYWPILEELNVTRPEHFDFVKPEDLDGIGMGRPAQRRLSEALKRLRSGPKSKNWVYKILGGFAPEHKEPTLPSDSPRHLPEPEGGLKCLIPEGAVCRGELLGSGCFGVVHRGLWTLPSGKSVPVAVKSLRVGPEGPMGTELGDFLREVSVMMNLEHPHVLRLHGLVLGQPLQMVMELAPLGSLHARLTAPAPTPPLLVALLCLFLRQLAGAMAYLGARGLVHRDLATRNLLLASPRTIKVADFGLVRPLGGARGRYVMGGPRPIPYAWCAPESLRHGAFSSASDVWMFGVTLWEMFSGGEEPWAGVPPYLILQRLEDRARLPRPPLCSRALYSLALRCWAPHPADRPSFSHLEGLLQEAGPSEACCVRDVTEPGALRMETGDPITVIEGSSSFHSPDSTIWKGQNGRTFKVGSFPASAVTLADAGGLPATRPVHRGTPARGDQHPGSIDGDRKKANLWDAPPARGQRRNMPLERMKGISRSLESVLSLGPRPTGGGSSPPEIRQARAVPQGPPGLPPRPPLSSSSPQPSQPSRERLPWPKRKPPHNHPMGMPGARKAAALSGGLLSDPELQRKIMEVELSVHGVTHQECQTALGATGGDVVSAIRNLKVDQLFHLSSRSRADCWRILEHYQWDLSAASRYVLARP

[9] = biological target: T3, Serine/threonine-protein kinase 3 (Homo sapiens) (UniProt Q13188); assay: Inhibition of MST2 in human HeLa cells lysate at 2 uM pre incubated for 15 mins followed by ADP acyl phosphate probe addition and measured after 10 mins by LC-MS/MS analysis relative to control; assay type: subcellular; conditions: time 25.0 min
T3 sequence (whole entry): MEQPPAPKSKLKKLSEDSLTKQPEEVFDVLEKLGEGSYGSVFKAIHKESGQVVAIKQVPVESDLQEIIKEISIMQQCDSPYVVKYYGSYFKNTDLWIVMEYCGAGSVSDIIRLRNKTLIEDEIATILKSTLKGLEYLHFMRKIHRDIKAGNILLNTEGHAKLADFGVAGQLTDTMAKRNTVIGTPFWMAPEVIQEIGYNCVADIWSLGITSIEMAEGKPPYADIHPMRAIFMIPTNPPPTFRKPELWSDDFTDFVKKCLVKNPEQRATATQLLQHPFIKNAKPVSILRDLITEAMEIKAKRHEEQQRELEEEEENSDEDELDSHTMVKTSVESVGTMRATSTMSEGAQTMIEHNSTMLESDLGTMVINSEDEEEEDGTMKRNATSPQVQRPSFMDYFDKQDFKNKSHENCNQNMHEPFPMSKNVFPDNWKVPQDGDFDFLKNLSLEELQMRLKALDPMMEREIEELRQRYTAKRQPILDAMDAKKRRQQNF

[10] = biological target: T4, Epidermal growth factor receptor (Homo sapiens, UniProt P00533); assay: Inhibition of EGFR in human HeLa cells lysate at 50 uM pre incubated for 15 mins followed by ADP acyl phosphate probe addition and measured after 10 mins by LC-MS/MS analysis relative to control; assay type: subcellular; conditions: time 25.0 min
T4 sequence (P00533 whole entry): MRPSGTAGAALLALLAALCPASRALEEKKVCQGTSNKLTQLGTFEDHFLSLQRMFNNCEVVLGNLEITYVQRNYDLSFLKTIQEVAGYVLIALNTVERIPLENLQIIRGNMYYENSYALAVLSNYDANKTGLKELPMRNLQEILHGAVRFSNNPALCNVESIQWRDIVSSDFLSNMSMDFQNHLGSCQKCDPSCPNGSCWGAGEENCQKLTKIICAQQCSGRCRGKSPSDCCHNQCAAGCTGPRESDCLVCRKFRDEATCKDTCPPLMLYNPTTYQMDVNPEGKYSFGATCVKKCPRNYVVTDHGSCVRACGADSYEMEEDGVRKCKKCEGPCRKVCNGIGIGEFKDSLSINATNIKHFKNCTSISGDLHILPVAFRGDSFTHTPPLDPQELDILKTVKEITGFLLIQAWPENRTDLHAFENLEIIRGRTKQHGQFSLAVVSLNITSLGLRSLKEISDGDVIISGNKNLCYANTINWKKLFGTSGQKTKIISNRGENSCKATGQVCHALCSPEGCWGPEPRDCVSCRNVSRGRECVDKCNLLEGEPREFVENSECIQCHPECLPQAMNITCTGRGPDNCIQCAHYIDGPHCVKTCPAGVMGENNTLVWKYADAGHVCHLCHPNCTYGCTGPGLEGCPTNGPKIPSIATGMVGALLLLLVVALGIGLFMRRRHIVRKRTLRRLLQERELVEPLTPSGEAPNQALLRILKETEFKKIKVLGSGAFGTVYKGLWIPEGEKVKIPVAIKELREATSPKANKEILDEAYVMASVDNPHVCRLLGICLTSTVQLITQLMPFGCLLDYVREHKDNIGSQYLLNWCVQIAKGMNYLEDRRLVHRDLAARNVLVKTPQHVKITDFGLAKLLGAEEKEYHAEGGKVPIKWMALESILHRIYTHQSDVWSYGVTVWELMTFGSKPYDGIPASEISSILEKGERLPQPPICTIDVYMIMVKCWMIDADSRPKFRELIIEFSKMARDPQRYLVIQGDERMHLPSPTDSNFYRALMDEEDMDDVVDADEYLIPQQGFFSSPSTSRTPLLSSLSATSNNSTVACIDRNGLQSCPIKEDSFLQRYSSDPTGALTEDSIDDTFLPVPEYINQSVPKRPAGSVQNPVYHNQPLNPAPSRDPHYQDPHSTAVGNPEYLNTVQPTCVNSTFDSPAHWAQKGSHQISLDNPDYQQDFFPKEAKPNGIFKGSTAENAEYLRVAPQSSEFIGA

[11] = biological target: T4, Epidermal growth factor receptor; assay: Inhibition of EGFR in human HeLa cells lysate pre incubated for 15 mins followed by ATP acyl phosphate probe addition and measured after 10 mins by LC-MS/MS analysis; assay type: subcellular
[12] = biological target: Serine/threonine-protein kinase 3 (Homo sapiens, UniProt Q13188); assay: Inhibition of MST2 in human HeLa cells lysate pre incubated for 15 mins followed by ADP acyl phosphate probe addition and measured after 10 mins by LC-MS/MS analysis; assay type: subcellular
[13] = biological target: Serine/threonine-protein kinase SMG1 (Homo sapiens, UniProt Q96Q15); assay: Inhibition of SMG1 in human HeLa cells lysate at 2 uM pre incubated for 15 mins followed by ATP acyl phosphate probe addition and measured after 10 mins by LC-MS/MS analysis relative to control; assay type: subcellular; conditions: time 25.0 min
[14] = Inhibition of PRKX/PRKY in human HeLa cells lysate at 2 uM pre incubated for 15 mins followed by ADP acyl phosphate probe addition and measured after 10 mins by LC-MS/MS analysis relative to control; conditions: 25 min, condition cancer

Compound CCOc1cc(N2CCC(O)CC2)ccc1Nc1ncc2c(n1)N(C)c1ccccc1C(=O)N2C has an inhibition at 10 µM [1] of -10.6%, an IC50 [2] of over 50 µM and a Kd [3] of 0.19 µM. The inhibition [4] was -9.5%, the inhibition [5] was -4.1% and the IC50 [6] was over 50 µM. For the same compound, the IC50 [7] was over 50 µM, the Kd [8] was 0.89 µM and the inhibition [9] was 26.2%. It also gave an inhibition [10] of 5.9%, an IC50 [11] of over 50 µM and an IC50 [12] of over 50 µM. It also gave an inhibition [13] of 1.8% and an inhibition at 2 µM [14] of 25.5%.
